Measured values gathered from unrelated publications.
PIK3CA H1047Y: Phosphatidylinositol 4,5-bisphosphate 3-kinase catalytic subunit alpha isoform (PIK3CA, Homo sapiens, UniProt P42336, H1047Y)
PIK3CA: Phosphatidylinositol 4,5-bisphosphate 3-kinase catalytic subunit alpha isoform (PIK3CA, Homo sapiens, UniProt P42336)
PIK3CA I800L: Phosphatidylinositol 4,5-bisphosphate 3-kinase catalytic subunit alpha isoform (PIK3CA, Homo sapiens, UniProt P42336, I800L)
PIK3CA H1047L: Phosphatidylinositol 4,5-bisphosphate 3-kinase catalytic subunit alpha isoform (PIK3CA, Homo sapiens, UniProt P42336, H1047L)
PIK3CA M1043I: Phosphatidylinositol 4,5-bisphosphate 3-kinase catalytic subunit alpha isoform (PIK3CA, Homo sapiens, UniProt P42336, M1043I)
PIK3CA Q546K: Phosphatidylinositol 4,5-bisphosphate 3-kinase catalytic subunit alpha isoform (PIK3CA, Homo sapiens, UniProt P42336, Q546K)
PIK3CA E545A: Phosphatidylinositol 4,5-bisphosphate 3-kinase catalytic subunit alpha isoform (PIK3CA, Homo sapiens, UniProt P42336, E545A)
PIK3CA C420R: Phosphatidylinositol 4,5-bisphosphate 3-kinase catalytic subunit alpha isoform (PIK3CA, Homo sapiens, UniProt P42336, C420R)
PIK3CA E542K: Phosphatidylinositol 4,5-bisphosphate 3-kinase catalytic subunit alpha isoform (PIK3CA, Homo sapiens, UniProt P42336, E542K)

Compound	target	observed	technique	tested at	remaining binding [%]
CCc1ccccc1C(=O)Nc1n[nH]c2c(C)c(F)c(C3C(C#N)=C(C)N(C)C(C)=C3C#N)cc12	PIK3CA H1047Y	cell-free assay	competition with immobilised ligand	1 µM	77
O=C(c1ccc(Nc2nccc(-c3cc4ccccc4s3)n2)cc1)N1CCC(N2CCCC2)CC1	PIK3CA	binding	competition with immobilised ligand	1 µM	100
c1cncc(-c2cccc(Nc3nccc(NC4CCCCC4)n3)c2)c1	PIK3CA I800L	binding	competition with immobilised ligand	10 µM	77
COc1ncc2cc3ccccc3nc2c1C#N	PIK3CA H1047L	cell-free assay	competition with immobilised ligand	5 µM	98
O=C(NCC1CCOCC1)c1n[nH]cc1NC(=O)c1c(F)cccc1F	PIK3CA M1043I	binding	competition with immobilised ligand	1 µM	100
CCN1CCN(Cc2ccc(C(=O)Nc3ccc(C)c(Oc4ccc5c(c4)CC(=O)N5)c3)cc2C(F)(F)F)CC1	PIK3CA I800L	binding	competition with immobilised ligand	1 µM	95
COc1cnc(Nc2cccc(S(N)(=O)=O)c2)nc1N1CCN(c2ccccc2)CC1	PIK3CA	binding	competition with immobilised ligand	1 µM	98
F[C@@H]1CCN(c2nccc(-c3cnn4ncccc34)n2)C1	PIK3CA Q546K	binding	–	1 µM	55
CC1=C(C#N)[C@@H](c2ccc3[nH]nc(C)c3c2)C(C#N)=C(c2ccc(Cl)cc2)N1	PIK3CA E545A	cell-free assay	competition with immobilised ligand	1 µM	75.4
COc1ccnn2ncc(-c3ccnc(N(C)C)n3)c12	PIK3CA H1047L	binding	–	1 µM	76
C[C@H](NC(=O)c1cnc2n1[C@](C)(Cc1ccc(C#N)cc1)C(=O)N2c1cc(Cl)c(F)c(Cl)c1)C(=O)NC1(c2ccccn2)CC1	PIK3CA C420R	cell-free assay	competition with immobilised ligand	1 µM	93
CNC(=O)[C@@H]1CC[C@@H](n2c(-c3ccc4cnccc4c3)nc3ccc(C(=O)NCc4cccc(C(N)=O)c4)cc32)C1	PIK3CA H1047L	binding	competition with immobilised ligand	1 µM	100
CN(CCCC(F)(F)F)c1nccc(-c2cnn3ncccc23)n1	PIK3CA M1043I	binding	–	1 µM	100
O=C(Nc1c[nH]nc1C(=O)NC1CCNCC1)c1cc(F)cc(F)c1	PIK3CA C420R	binding	competition with immobilised ligand	1 µM	100
COc1cnc(Nc2cccc(S(N)(=O)=O)c2)nc1N1CCN(c2ccccc2)C(=O)C1	PIK3CA E542K	binding	competition with immobilised ligand	1 µM	91
CC1CCCN1c1nccc(-c2cnn3ncccc23)n1 (stereo not drawn)	PIK3CA	binding	–	1 µM	100
CCC(=O)N[C@H]1CC[C@@H](C(=O)N(C)c2ccc(-c3nc4ccccc4o3)cc2)C1	PIK3CA C420R	cell-free assay	competition with immobilised ligand	1 µM	92

Compound	target	observed	technique	tested at	remaining binding [%]
Nc1ncc2c(n1)-c1c([nH]c3ccc(C#CC4CC4)cc13)CCCC2	PIK3CA	binding	competition with immobilised ligand	1 µM	90
C[C@@]1(Cc2ccc(C#N)cc2)C(=O)N(c2cc(Cl)cc(Cl)c2)c2ncc(C(=O)NC3(c4nc(C5CCC5)no4)CC3)n21	PIK3CA E545A	cell-free assay	competition with immobilised ligand	1 µM	100
O=C(NCCCN1CCOCC1)c1ccc(Nc2nccc(-c3cc4ccccc4s3)n2)cc1	PIK3CA E545A	binding	competition with immobilised ligand	1 µM	84
CC(=O)C1=C(C)N(c2cccc(C(F)(F)F)c2)C(=O)N[C@@H]1c1ccc(C#N)nc1	PIK3CA H1047L	cell-free assay	competition with immobilised ligand	1 µM	69
O=C(NCCCN1CCOCC1)c1ccc(Nc2ncc(Cl)c(-c3ccc(Cl)s3)n2)cc1	PIK3CA H1047L	binding	competition with immobilised ligand	1 µM	100
C[C@@H](c1ccc(-n2cnc3c(N)ncnc32)cc1)N1CCc2nn(C)c(Cc3ccccc3)c2C1=O	PIK3CA Q546K	binding	competition with immobilised ligand	0.1 µM	77
CC(=O)c1c(NS(C)(=O)=O)c2cc(-c3ccc(Cl)cc3)c(-c3ccc(Cl)cc3Cl)nc2n(C)c1=O	PIK3CA	cell-free assay	competition with immobilised ligand	1 µM	100
O=C(c1ccc(Nc2ncc(Cl)c(-c3ccc(Cl)s3)n2)cc1)N1CCC(N2CCCC2)CC1	PIK3CA I800L	binding	competition with immobilised ligand	1 µM	92
N[C@H]1CCN(c2nccc(-c3cnn4ncccc34)n2)C1	PIK3CA M1043I	binding	–	1 µM	91
C=CC(=O)N1CCC(C(=O)NCC(=O)N2CCN(c3nc(-c4cnc(N)nc4C(F)F)nc(N4CCOCC4)n3)CC2)CC1	PIK3CA M1043I	binding	competition with immobilised ligand	1 µM	0
FC(F)(F)c1ccc2c(c1)nc(-c1cccnc1)n2C1CC1	PIK3CA M1043I	cell-free assay	competition with immobilised ligand	1 µM	100
C[C@H]1CCN(c2nccc(-c3cnn4ncccc34)n2)C1	PIK3CA M1043I	binding	–	1 µM	100
CN1CCN(c2ccc(Nc3nccc(-c4ccccc4)n3)cc2C(F)(F)F)CC1	PIK3CA E542K	binding	–	10 µM	70
CN(C)c1ncc(F)c(-c2cnn3ncccc23)n1	Phosphatidylinositol 4,5-bisphosphate 3-kinase catalytic subunit alpha isoform (PIK3CA, Homo sapiens, UniProt P42336, E545K)	binding	–	1 µM	63
Cc1cnc(Nc2ccc(C(=O)N3CCC(N4CCCC4)CC3)cc2)nc1-c1cc2ccccc2s1	PIK3CA E545A	binding	competition with immobilised ligand	1 µM	77
CN1CCN(c2ccc(Nc3nccc(-c4cccc([N+](=O)[O-])c4)n3)cc2C(F)(F)F)CC1	PIK3CA H1047Y	binding	–	10 µM	27
